These results are taken from ChEMBL document CHEMBL1144844, “Synthesis and characterization of 5,6,7,8-tetrahydroquinoline C5a receptor antagonists” (Bioorg Med Chem Lett, 2008).

The target of series [1] is T1, C5a anaphylatoxin chemotactic receptor 1 (Homo sapiens, UniProt P21730).
T1 sequence (P21730 whole entry): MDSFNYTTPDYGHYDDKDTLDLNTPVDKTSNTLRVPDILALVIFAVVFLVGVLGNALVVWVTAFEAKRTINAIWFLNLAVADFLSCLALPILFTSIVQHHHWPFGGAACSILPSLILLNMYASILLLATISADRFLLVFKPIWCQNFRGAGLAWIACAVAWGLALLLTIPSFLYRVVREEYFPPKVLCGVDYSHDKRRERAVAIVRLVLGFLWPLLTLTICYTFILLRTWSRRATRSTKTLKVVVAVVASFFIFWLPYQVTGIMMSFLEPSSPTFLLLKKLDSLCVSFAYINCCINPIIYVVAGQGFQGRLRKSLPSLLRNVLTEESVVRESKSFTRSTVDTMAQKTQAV
Put plainly: Antagonist activity at human C5a receptor in U937 cells assessed as inhibition of anaphylatoxin-induced intracellular calcium mobilization. Format: functional, cell-based, U-937. (In general: Calcium flux is commonly read through the fluorescence of an indicator in the cells.)

Series [2] concerns the target T1, C5a anaphylatoxin chemotactic receptor 1. Put plainly: Displacement of [125I]C5a from human C5a receptor in U937 cells. Format: cell-based, U-937.
A short description of series [3]: Metabolic stability in human liver microsomes. Format: ADME, Microsome. In general terms: Liver microsomes are vesicles of endoplasmic reticulum, rich in cytochrome P450 enzymes.
The nature of series [4]: Metabolic stability in human liver microsomes after 10 mins. As to conditions: read-out: Stability. Format: ADME, Microsome.
A short description of series [5]: Cmax in rat at 10 mg/kg, po. As to conditions: in vivo. Format: ADME, organism-based. On the set-up: dose 10 mg/kg, route oral. The procedure, abridged: (§1)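 Rat pharmacokinetics with single doses: oral at 10 mg/kg and intravenous at 2 mg/kg, n = 4. Cmax and half-life were taken from the oral arm, and bioavailability from comparison of the oral and intravenous exposures.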

The nature of series [6]: Half life in rat at 10 mg/kg, po. Format: ADME, organism-based. Details: dose 10 mg/kg, route oral. As to conditions: in vivo. A digest of the protocol:
as §1

The nature of series [7]: Oral bioavailability in rat at 10 mg/kg. Format: ADME, organism-based. As to conditions: in vivo. A digest of the protocol: as §1
Series [8] is described as follows: Clearance in rat at 2 mg/kg, iv. Particulars: in vivo.

A word on the IC50: it is the concentration that gives 50% inhibition. As usually defined, the Ki is the dissociation constant of the complex between target and ligand, obtained from inhibition or displacement. Low readings indicate a stronger hold on the target, high ones a looser hold on the target. In general, half-life refers to how long it takes for the measured level to halve. Read a low half-life as fast loss. In general, Cmax refers to the maximum level reached in the sampled fluid or tissue. The bioavailability is dose-corrected exposure relative to a reference, in per cent. What is called clearance is the rate of elimination divided by the concentration.

As to `CCc1cccc(CC)c1-c1cc(OC)c2c(n1)CCCC2N1CCc2ccccc2C1` (stereo unspecified), the IC50 in series [1] is 1100 nM.

As for `CCc1cccc(CC)c1-c1ccc2c(n1)CCCC2N(CC)c1cccc2ccccc12` (stereo unspecified), the 50% inhibitory concentration (IC50) in series [1] is over 10000 nM.

In the case of `CCc1cccc(CC)c1-c1cc(OC)c2c(n1)CCCC2N(CC)c1cccc2c1CCCC2` (stereo unspecified), in series [1], the IC50 amounted to 220 nM.

Consider `CCc1cccc(CC)c1-c1cc(OC)c2c(n1)CCCC2N1CCc2c(cccc2C(F)(F)F)C1` (stereo unspecified), for which the 50% inhibitory concentration (IC50) in series [1] was over 10000 nM.

Turning to `CCNC1CCCc2nc(-c3c(CC)cccc3CC)cc(OC)c21` (stereo unspecified), the IC50 in series [1] was over 10000 nM.

For the compound `CCc1cccc(CC)c1-c1cc(OC)c2c(n1)CCCC2N(C)c1cccc2ccccc12` (stereo unspecified), the IC50 in series [1] amounted to 170 nM.

For `CCN(c1cccc2ccccc12)C1CCCc2nc(-c3ccccc3)cc(OC)c21` (stereo unspecified), the IC50 in series [1] was over 10000 nM.

With `CCN(c1cccc2ccccc12)C1CCCc2nc(-c3ccsc3)cc(OC)c21` (stereo unspecified), in series [1], the IC50 was over 10000 nM.

Take `CCN(c1cccc2ccccc12)C1CCCc2nc(-c3ccccc3C(C)C)cc(OC)c21` (stereo unspecified): in series [1], the IC50 is 1700 nM.

Consider `CCc1ccccc1-c1cc(OC)c2c(n1)CCCC2N(CC)c1cccc2ccccc12` (stereo unspecified), for which the IC50 in series [1] stood at 650 nM.

In the case of `CCN(c1cccc2ccccc12)C1CCCc2nc(-c3ccc4c(c3)OCO4)cc(OC)c21` (stereo unspecified), the half-maximal inhibitory concentration (IC50) in series [1] was over 10000 nM.

For the compound `CCN(c1cccc2ccccc12)C1CCCc2nc(-c3cccnc3)cc(OC)c21` (stereo unspecified), the IC50 in series [1] is over 10000 nM.

With `CCc1cccc(CC)c1-c1cc(OC)c2c(n1)CCCC2N(C)c1ccc2ccccc2c1` (stereo unspecified), in series [1], the IC50 was over 10000 nM.

Turning to `CCc1cccc(CC)c1-c1cc(OC)c2c(n1)CCCC2N(C)c1c(C)ccc2ccccc12` (stereo unspecified), the IC50 in series [1] was found to be 1500 nM.

`CCN(c1cccc2ccccc12)C1CCCc2nc(-c3c(OC)cccc3OC)cc(OC)c21` (stereo unspecified): in series [1], the half-inhibitory concentration (IC50) was 1800 nM. In addition, affinity in series [2] was put at a Ki of 1200 nM.

For `CCc1cccc(CC)c1-c1cc(OC)c2c(n1)CCCC2N(CCO)c1cccc2ccccc12` (stereo unspecified), the IC50 in series [1] was 190 nM. Besides, the Ki in series [2] was 180 nM.

Turning to `CCN(c1cccc2ccccc12)C1CCCc2nc(-c3ccccc3-c3ccccc3)cc(OC)c21` (stereo unspecified), in series [1], the half-inhibitory concentration (IC50) was over 10000 nM.

Consider `CCN(c1cccc2ccccc12)C1CCCc2nc(-c3c(C)cccc3C)cc(OC)c21` (stereo unspecified), for which the 50% inhibitory concentration (IC50) in series [1] was 130 nM.

On to `CCc1cccc(CC)c1-c1cc(CC)c2c(n1)CCCC2N(C)Cc1cccc2ccccc12` (stereo unspecified), for which the IC50 in series [1] is over 10000 nM.

Take `CCc1cccc(CC)c1-c1cc(CC)c2c(n1)CCCC2N(CC)Cc1ccccc1` (stereo unspecified): the concentration for half-maximal inhibition (IC50) in series [1] is over 10000 nM.

In the case of `CCc1cccc(CC)c1-c1cc(OC)c2c(n1)CCCC2N1CCc2cc(OC)c(OC)cc2C1` (stereo unspecified), the half-inhibitory concentration (IC50) in series [1] was over 10000 nM.

`CCc1cccc(CC)c1-c1cc(OC)c2c(n1)CCCC2N(C)c1cccc2cc(OC)ccc12` (stereo unspecified): the IC50 in series [1] turned out to be 180 nM.

On to `CCc1cccc(CC)c1-c1cc(OC)c2c(n1)CCCC2N(C)c1cccc2c(OC)cccc12` (stereo unspecified), for which the IC50 in series [1] is over 10000 nM.

In the case of `CCc1cccc(CC)c1-c1cc(OC)c2c(n1)CCCC2N1CCc2ccc(C(F)(F)F)cc2C1` (stereo unspecified), in series [1], the IC50 was over 10000 nM.

Take `CCc1cccc(CC)c1-c1cc(OC)c2c(n1)CCCC2N1CCc2cccc(C(F)(F)F)c2C1` (stereo unspecified): the half-inhibitory concentration (IC50) in series [1] is 270 nM.

On to `CCN(c1cccc2ccccc12)C1CCCc2nc(Cl)cc(OC)c21` (stereo unspecified), for which the IC50 in series [1] was over 10000 nM.

As for `CCc1cccc(CC)c1-c1cc(OC)c2c(n1)CCCC2Nc1cccc2ccccc12` (stereo unspecified), in series [1], the 50% inhibitory concentration (IC50) is over 10000 nM.

Turning to `CCc1cccc(CC)c1-c1cc(OC)c2c(n1)CCCC2N1CCc2ccc(OC)cc2C1` (stereo unspecified), the IC50 in series [1] is over 10000 nM.

As for `CCc1cccc(CC)c1-c1cc(Cl)c2c(n1)CCCC2N(CC)c1cccc2ccccc12` (stereo unspecified), in series [1], the half-inhibitory concentration (IC50) amounted to 2000 nM.

`CCc1cccc(CC)c1-c1cc(OC)c2c(n1)CCCC2N(CC)c1cccc2ccccc12` (stereo in doubt; 27): the half-life in series [3] is 0.9 h; in series [6] it was 1.8 h. In series [4], the remaining at 10 min turned out to be 88%. Besides, in series [5], the Cmax was 1300 nM. The compound also showed a bioavailability in series [7] of 59%. The compound further displayed a clearance in series [8] of 31 mL/min/kg.

In the case of `CCc1cccc(CC)c1-c1cc(OC)c2c(n1)CCCC2N[C@H]1CCCc2ccccc21` (stereo in doubt; 38), the IC50 in series [1] stood at 820 nM.

Regarding `CCc1cccc(CC)c1-c1cc(OC)c2c(n1)CCCC2N[C@H]1CCCc2ccccc21` (stereo in doubt; 39), the IC50 in series [1] is 5500 nM.

On to `CCc1cccc(CC)c1-c1cc(OC)c2c(n1)CCCC2N[C@@H]1CCCc2ccccc21` (stereo in doubt; 40), for which the IC50 in series [1] is 1900 nM.

Regarding `CCc1cccc(CC)c1-c1cc(OC)c2c(n1)CCCC2N[C@@H]1CCCc2ccccc21` (stereo in doubt; 41), the half-maximal inhibitory concentration (IC50) in series [1] came out at 8100 nM.
